Converted amounts (≈) assume the structure as drawn. The source made the active and inactive calls. No cut-off for these calls is given here.
Experiments:
[1] = Intrinsic clearance in mouse liver microsomes; assay type: ADME, Microsome
[2] = Kinetic solubility of compound; assay type: physicochemical; conditions: read-out: Kinetic_solubility
Outline: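 Kinetic solubility read by charged aerosol detection (CAD).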

[3] = test system: Trypanosoma cruzi; experiment: Antitrypanosomal activity against intracellularTrypanosoma cruzi amastigote; assay type: functional, organism-based
Outline: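 Intracellular T. cruzi amastigote assay; potency expressed as pEC50 from at least three independent replicates, SD ≤0.2.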

[4] = Inhibition of Trypanosoma cruzi CYP51
[5] = test system: Trypanosoma cruzi; experiment: Antitrypanosomal activity against Trypanosoma cruzi infected in mouse assessed as decrease in parasite level at 50 mg/kg twice daily for 5 days cotreated with 1-ABT; assay type: functional, organism-based; conditions: time 5.0 day
Outline: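 Acute infection mouse model; drug given twice daily for 5 days from day 14 post-infection, with 1-ABT 50 mg/kg given 30 min before each dose. Vehicle controls dosed b.i.d. at 10 mL/kg. Whole-body bioluminescence imaging, dorsal and ventral, quantified as total flux (p/s). Cyclophosphamide 200 mg/kg i.p. on days 28, 32 and 36 post-infection to detect relapse. Blood sampled on days 1 and 5 (n = 3).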

Row | SMILES | CLint [1] [mL/min/g] | EC50 [3] [µM] | further results
1 | Cc1ccc(S(=O)(=O)Nc2ccc(CN3CCN(C(=O)c4cccc(C#N)c4)CC3)cc2)cc1 | – | 0.398 | –
2 | COc1ccc(S(=O)(=O)Nc2ccc(Cn3cc4c(n3)CN(C(=O)c3cccc(Cl)c3)C4)cc2)cc1 | – | 12.6 | –
3 | Cc1ccc(S(=O)(=O)Nc2ccc(CN3CCN(C(=O)Cc4coc5ccccc45)CC3)cc2)cc1 | – | 6.31 | –

Now from value to molecule, other results behind:

Row | CLint [1] [mL/min/g] | EC50 [3] [µM] | SMILES | further results
4 | > 50 | 3.98 | Cc1ccc(S(=O)(=O)Nc2ccc(CN3CCN(C(=O)c4cc(=O)c5ccccc5n4C)CC3)cc2)cc1 | solubility kinetic [2]: 29 µM (≈ 15.4 µg/mL)
5 | > 50 | – | Cc1ccc(S(=O)(=O)Nc2ccc(CN(C)[C@H]3CCN(C(=O)c4cccc(Cl)c4)C3)cc2)cc1 | –
6 | > 50 | – | Cc1ccc(S(=O)(=O)Nc2ccc(CN(C)[C@@H]3CCN(C(=O)c4cccc(Cl)c4)C3)cc2)cc1 | –
7 | > 50 | – | Cc1ccc(S(=O)(=O)Nc2ccc(CN3CCN(C(=O)c4cccc(Cl)c4)CC3)cc2)cc1 | pIC50 [4]: 4.7; Activity [5]: Active

Source: ChEMBL document CHEMBL5113407, “Identification and development of a series of disubstituted piperazines for the treatment of Chagas disease” (Eur J Med Chem, 2022)
